Reference: ChEMBL document CHEMBL1157793, “Synthesis and antitumor activity of 1,5-disubstituted 1,2,4-triazoles as cis-restricted combretastatin analogues” (J Med Chem, 2010)

How the values were obtained:
MCF7 = assay: Antiproliferative activity against human MCF7 cells after 72 hrs by MTT assay; assay type: functional, cell-based; conditions: MCF7, 72 h
HeLa = assay: Antiproliferative activity against human HeLa cells after 72 hrs by MTT assay; assay type: functional, cell-based
K562 = assay: Antiproliferative activity against human K562 cells after 72 hrs by MTT assay; assay type: functional, cell-based; conditions: K562, 72 h
Procedure, shortened: (§1)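 Cells seeded at 8×10^3 per well (Jurkat, HL-60, K562 in RPMI-1640; MCF7, A549, HeLa in DMEM; all with 10% FBS, penicillin/streptomycin), incubated 18 h at 37 °C, 5% CO2, then exposed to compound at varying concentrations in complete medium for 72 h.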

HL-60 = assay: Antiproliferative activity against human HL60 cells after 72 hrs by MTT assay; assay type: functional, cell-based; conditions: HL-60, 72 h
Jurkat = assay: Antiproliferative activity against human Jurkat cells after 72 hrs by MTT assay; assay type: functional, cell-based; procedure, shortened: as §1
A549 = assay: Antiproliferative activity against human A549 cells after 72 hrs by MTT assay; assay type: functional, cell-based; conditions: A549, 72 h
[1] = Inhibition of bovine brain tubulin polymerization after 20 mins by turbidimetry; parameters: species or system Bos taurus
Procedure, shortened: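 Bovine brain tubulin (10 µM) preincubated with varying compound concentrations in glutamate buffer at 30 °C, chilled to 0 °C, 0.4 mM GTP added, then warmed to 30 °C in spectrophotometer; assembly followed by turbidity at 350 nm.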

Bos taurus = organism: Bos taurus; assay: Displacement of [3H]colchicine from bovine tubulin at 1 uM
Procedure, shortened: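 [3H]Colchicine binding inhibition measured with reaction mixtures of 1 µM tubulin, 5 µM [3H]colchicine and 1 µM test compound.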

SMILES	IC50 (MCF7)	IC50 (HeLa)	IC50 (K562)	IC50 (HL-60)	IC50 (Jurkat)	IC50 (A549)	IC50 [1]	Activity (Bos taurus)
COc1cc(-n2ncnc2-c2ccc(Cl)c(Cl)c2)cc(OC)c1OC	> 10 µM	> 10 µM	> 10 µM	> 10 µM	> 10 µM	> 10 µM	–	–
COc1cc(-n2ncnc2-c2ccc(OC(F)(F)F)cc2)cc(OC)c1OC	> 10 µM	> 10 µM	> 10 µM	> 10 µM	> 10 µM	> 10 µM	–	–
COc1cc(-n2ncnc2-c2ccc(C)cc2)cc(OC)c1OC	0.54 µM	0.25 µM	> 10 µM	0.09 µM	0.3 µM	1.1 µM	3.9 µM	33%
CCOc1cccc(-c2ncnn2-c2cc(OC)c(OC)c(OC)c2)c1	> 10 µM	> 10 µM	> 10 µM	> 10 µM	> 10 µM	> 10 µM	–	–
COc1cc(-n2ncnc2-c2cccc(F)c2)cc(OC)c1OC	> 10 µM	> 10 µM	> 10 µM	> 10 µM	> 10 µM	> 10 µM	–	–
COc1cc(-c2ncnn2-c2ccc(Cl)cc2)cc(OC)c1OC	> 10 µM	> 10 µM	> 10 µM	> 10 µM	> 10 µM	> 10 µM	–	–
COc1cc(-n2ncnc2-c2ccc(SC)cc2)cc(OC)c1OC	0.39 µM	0.15 µM	0.34 µM	0.5 µM	0.05 µM	0.8 µM	3.6 µM	38%
COc1ccc(-c2ncnn2-c2cc(OC)c(OC)c(OC)c2)cc1	0.36 µM	0.28 µM	0.95 µM	0.12 µM	0.05 µM	0.52 µM	2.3 µM	55%
COc1cc(-c2ncnn2-c2ccc(Cl)cc2Cl)cc(OC)c1OC	> 10 µM	> 10 µM	> 10 µM	> 10 µM	> 10 µM	> 10 µM	–	–
COc1ccc(/C=C\c2cc(OC)c(OC)c(OC)c2)cc1O [COMBRETASTATIN A4]	–	–	0.005 µM	–	0.005 µM	–	–	87%
COc1cc(-c2ncnn2-c2ccc(F)cc2)cc(OC)c1OC	> 10 µM	> 10 µM	> 10 µM	> 10 µM	> 10 µM	> 10 µM	–	–
CCOc1ccccc1-c1ncnn1-c1cc(OC)c(OC)c(OC)c1	> 10 µM	> 10 µM	> 10 µM	> 10 µM	> 10 µM	> 10 µM	–	–
COc1cc(-c2ncnn2-c2cccc(N)c2)cc(OC)c1OC	> 10 µM	> 10 µM	> 10 µM	> 10 µM	> 10 µM	> 10 µM	–	–
COc1cc(-n2ncnc2-c2cccc(Cl)c2)cc(OC)c1OC	> 10 µM	> 10 µM	> 10 µM	> 10 µM	> 10 µM	> 10 µM	–	–
COc1cc(-n2ncnc2-c2ccc(F)cc2)cc(OC)c1OC	> 10 µM	> 10 µM	> 10 µM	> 10 µM	> 10 µM	> 10 µM	–	–
COc1cc(-n2ncnc2-c2ccc(Cl)cc2)cc(OC)c1OC	> 10 µM	> 10 µM	> 10 µM	> 10 µM	> 10 µM	> 10 µM	–	–
COc1cc(-c2ncnn2-c2ccc([N+](=O)[O-])cc2)cc(OC)c1OC	> 10 µM	> 10 µM	> 10 µM	> 10 µM	> 10 µM	> 10 µM	–	–
COc1cc(-c2ncnn2-c2cccc([N+](=O)[O-])c2)cc(OC)c1OC	> 10 µM	> 10 µM	> 10 µM	> 10 µM	> 10 µM	> 10 µM	–	–
COc1cc(-c2ncnn2-c2ccc(N)cc2)cc(OC)c1OC	> 10 µM	> 10 µM	> 10 µM	> 10 µM	> 10 µM	> 10 µM	–	–
COc1cc(-n2ncnc2-c2ccccc2)cc(OC)c1OC	> 10 µM	> 10 µM	> 10 µM	> 10 µM	> 10 µM	> 10 µM	–	–
COc1cc(-n2ncnc2-c2cccc([N+](=O)[O-])c2)cc(OC)c1OC	> 10 µM	> 10 µM	> 10 µM	> 10 µM	> 10 µM	> 10 µM	–	–
COc1ccccc1-c1ncnn1-c1cc(OC)c(OC)c(OC)c1	> 10 µM	> 10 µM	> 10 µM	> 10 µM	> 10 µM	> 10 µM	–	–
COc1cc(-c2ncnn2-c2cccc(F)c2)cc(OC)c1OC	> 10 µM	> 10 µM	> 10 µM	> 10 µM	> 10 µM	> 10 µM	–	–
COc1cc(-c2ncnn2-c2ccc(Cl)c(Cl)c2)cc(OC)c1OC	> 10 µM	> 10 µM	> 10 µM	> 10 µM	> 10 µM	> 10 µM	–	–
COc1cc(-c2ncnn2-c2ccccc2)cc(OC)c1OC	> 10 µM	> 10 µM	> 10 µM	> 10 µM	> 10 µM	> 10 µM	–	–
COc1cccc(-c2ncnn2-c2cc(OC)c(OC)c(OC)c2)c1	> 10 µM	> 10 µM	> 10 µM	> 10 µM	> 10 µM	> 10 µM	–	–
COc1cc(-n2ncnc2-c2ccc(OC(C)C)cc2)cc(OC)c1OC	0.61 µM	0.6 µM	0.8 µM	0.7 µM	0.65 µM	> 10 µM	5.1 µM	37%
COc1ccc(-n2ncnc2-c2cc(OC)c(OC)c(OC)c2)cc1	7.4 µM	> 10 µM	3.6 µM	6.2 µM	0.093 µM	> 10 µM	16 µM	–
